Tests used:
Type in all cases: functional
786-0 = test: Growth inhibition of human 786-0 cells after 48 hrs by sulforhodamine B assay; settings: 786-0, 48 h; for CC50: read-out: LC50 (the source's name)
Procedure, shortened: (§1)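 Sulforhodamine B colorimetric assay following the NCI standard protocol, with doxorubicin as positive control. Each compound was tested at four concentrations in 10-fold dilutions (0.25 to 250). GI50, the concentration giving 50% growth reduction versus untreated control cells, was derived from dose–response curves.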

[1] = Growth inhibition of human NCI-460 cells after 48 hrs by sulforhodamine B assay; settings: NCI-460, 48 h; procedure, shortened: as §1
[2] = Growth inhibition of human PCO3 cells after 48 hrs by sulforhodamine B assay; settings: PCO3, 48 h; procedure, shortened: as §1
K562 = test: Growth inhibition of human K-562 cells after 48 hrs by sulforhodamine B assay; settings: K562, 48 h; procedure, shortened: as §1
HT-29 = test: Growth inhibition of human HT-29 cells after 48 hrs by sulforhodamine B assay; settings: HT-29, 48 h; procedure, shortened: as §1
UACC-62 = test: Growth inhibition of human UACC-62 cells after 48 hrs by sulforhodamine B assay; settings: UACC-62, 48 h; procedure, shortened: as §1
OVCAR = test: Growth inhibition of human OVCAR cells after 48 hrs by sulforhodamine B assay; procedure, shortened: as §1
MCF7 = test: Growth inhibition of human MCF7 cells after 48 hrs by sulforhodamine B assay; settings: MCF7, 48 h; procedure, shortened: as §1

SMILES | GI50 (786-0) [µM] | TGI (786-0) [µM] | CC50 (786-0) [µM] | GI50 [1] [µM] | LC50 (concentration for 50% net cell kill) [1] [µM] | TGI [1] [µM] | GI50 [2] [µM] | TGI [2] [µM] | GI50 (K562) [µM] | TGI (K562) [µM] | GI50 (HT-29) [µM] | TGI (HT-29) [µM] | GI50 (UACC-62) [µM] | TGI (UACC-62) [µM] | GI50 (OVCAR) [µM] | TGI (OVCAR) [µM] | GI50 (MCF7) [µM] | TGI (MCF7) [µM] | LC50 (concentration killing 50% of cells) [2] [µM] | LC50 (concentration killing 50% of the cells, NCI protocol) (OVCAR) [µM] | other results
CN(C)c1ccc(-c2nc(-c3n[nH]c(=S)n3N)cc3c2[nH]c2ccccc23)cc1 | 0.97 | 80 | > 100 | 0.2 | > 100 | 71.8 | > 100 | > 100 | > 100 | > 100 | > 100 | > 100 | 50.4 | > 100 | > 100 | > 100 | > 100 | > 100 |  |  | 
Oc1ccc(-c2nc(-c3n[nH]c(=S)[nH]3)cc3c2[nH]c2ccccc23)cc1 | 0.17 | 23.8 | > 100 | 6.69 |  | > 100 | 0.5 | 40.7 | > 100 | > 100 | 46.2 | > 100 | 10.6 | > 100 | 6.41 | > 100 | 19.8 | > 100 | > 100 |  | 
CN(C)c1ccc(-c2nc(-c3n[nH]c(=S)[nH]3)cc3c2[nH]c2ccccc23)cc1 | 0.04 | 1.24 | 37.3 | 0.06 | > 100 | 8.96 | 1.37 | 6.68 | 11.1 | > 100 | 8.63 | 51.5 | 1.74 | > 100 | 1.09 | 7.28 | 8.63 | 37 | > 100 | 47.9 | LC50 (concentration killing 50% of cells) (MCF7): > 100 µM
Nn1c(-c2cc3c([nH]c4ccccc43)c(-c3ccc(O)cc3)n2)n[nH]c1=S | 0.26 | 94.1 | > 100 | 0.15 |  | 12.2 | 25.5 | > 100 | 29.9 | > 100 | 34 | > 100 | 22.5 | > 100 | 27.5 | 98.4 | 61.2 | > 100 |  | > 100 | 
Nn1c(-c2cc3c([nH]c4ccccc43)c(-c3ccccc3Cl)n2)n[nH]c1=S | 39.5 |  | > 100 | 15.4 | > 100 | 38 | 24.7 | > 100 | 62.4 | > 100 | 33 | > 100 | 20.2 | 86.1 | 6.8 | 49.9 | 70.1 | > 100 |  | > 100 | LC50 (concentration killing 50% of cells, NCI protocol) (UACC-62): > 100 µM
CSc1nnc(-c2cc3c([nH]c4ccccc43)c(-c3ccccc3Cl)n2)n1N | 16.8 | 93.5 | > 100 | 13.9 | > 100 | 41.8 | 22.2 | > 100 | 1.92 | > 100 | 20.4 | > 100 | 18.6 | 59 | 11.2 | 38.4 | 20.1 | > 100 |  | > 100 | LC50 (concentration killing 50% of cells, NCI protocol) (UACC-62): > 100 µM
Nn1c(-c2cc3c([nH]c4ccccc43)c(-c3ccccc3)n2)n[nH]c1=S | 10.9 | 49.4 | > 100 | 1.59 | > 100 | 54.7 | 10.9 | 30.6 | 9.93 | > 100 | 15 | 86.9 | 24.3 | > 100 | 12 | 25.3 | 15 | 32.5 | > 100 | 52.5 | LC50 (concentration killing 50% of cells) (MCF7): > 100 µM
CSc1nnc(-c2cc3c([nH]c4ccccc43)c(-c3ccccc3)n2)n1N | > 100 |  |  | > 100 |  |  | > 100 |  | 2.04 |  | > 100 |  | > 100 |  | > 100 |  | > 100 |  |  |  | 

Reference: ChEMBL document CHEMBL1151684, “Synthesis and antitumoral activity of novel 3-(2-substituted-1,3,4-oxadiazol-5-yl) and 3-(5-substituted-1,2,4-triazol-3-yl) beta-carboline derivatives” (2008)
